Source: the EternaBench riboswitch data

Test system: MS2 coat protein
Assay: apparent Kd, MS2 coat protein; higher = weaker binding; RNA-MaP array; FMN 200 µM where present
Outline: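 Stalled E. coli RNA polymerase transcribed the designs on Illumina sequencing-chip clusters. SNAP-549-labelled MS2 coat protein was titrated from 0.7 or 1.5 nM, doubling to 3 µM, without and then with constant ligand, in 100 mM Tris-HCl pH 7.5, 80 mM KCl, 4 mM MgCl2, BSA, DTT, yeast tRNA and Tween-20. Per-cluster binding curves were fitted to green signal normalised to red-channel RNA signal and control-cluster median Fmax. The apparent Kd is the median of the filtered fits.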

[1] = designed as: OFF switch for flavin mononucleotide, no ligand
[2] = ligand present: flavin mononucleotide, designed as: OFF switch for flavin mononucleotide
[3] = designed as: ON switch for flavin mononucleotide, no ligand
[4] = ligand present: flavin mononucleotide, designed as: ON switch for flavin mononucleotide

Sequence	apparent Kd [1]	apparent Kd [2]	apparent Kd [3]	apparent Kd [4]
AUAUUAUUGAUCCAUUUUUUCAACAUGAGGAUCACCCAUGUGCAGGAUAUCGUGAUUAUUAUCAACGAGAAGGGCAAAUUCAUU	76.5 nM	234 nM	–	–
AUCAGCUCGUCAGGAUAUAAGUCACUGCGUCAGCAGUGUGGUAAGAUCACAUGAGGAUCACCCAUGUAGAAGGGACGAGCUGAU	11.8 nM	46.7 nM	–	–
AUCAGCUCGUCAGGAUAUACGUCACUGCGUCAGCAGUGUGGUAAGAUCACAUGAGGAUCACCCAUGUAGAAGGGACGAGCUGAA	14.3 nM	267 nM	–	–
AUCAGCUCGUCAGGAUAUACGUCACUGCGUCAGCAGUGUGGUAAGCUCACAUGAGGAUCACCCAUGUAGAAGGGACGAGCUGAU	6.48 nM	22.9 nM	–	–
AUCAGCUCGUCAGGAUAUACGUCACUGCGUCAGCAGUGUGGUAUGAUCACAUGAGGAUCACCCAUGUAGAAGGGACGAGCUGAU	8.62 nM	132 nM	–	–
AUCAGCUCGUCAGGAUAUACGUCACUGCUUCGGCAGUGUAUUAAGAUCACAUGAGGAUCACCCAUGUAGAAGGGACGAGCUGAU	21.7 nM	226 nM	–	–
AUCAGCUCGUCAGGAUAUACGUUACUGCGUCAGCAGUGUGGUAAGAUCACAUGAGGAUCACCCAUGUAGAAGGGACGAGCUGAU	61.8 nM	653 nM	–	–
AUCAGCUCGUGAGGAUAUACAACACUGCUUCGGCAGUGUAUUAAGAUCACAUGAGGAUCACCCAUGUAGAAGGCACGAGCUGAU	13.5 nM	278 nM	–	–
AUCAUGUAAGGAUAUCUGACAUGUGACGAAAGUCACUGUUCAGAGAAGGUACAUGAGGAUCACCCAUGUAGAAC	72.2 nM	133 nM	–	–
AUCAUGUAAGGAUAUCUUACAUGUGACUUCGGUCACAGUUAAGAGAAGGUACAUGAGGAUCACCCAUGUAUAAC	28 nM	45.3 nM	–	–
AUCCAGGUAACAUGAGGAUCACCCAUGUUCCUUCGCUCUGGCAAGGAUAUGAAGGGAUUGUCCCAUCAGAAGGUGCAUGGGUGC	–	–	23 nM	19.9 nM
AUCCGGCGUGUAGGAUAUGGAAAAAAUUAGGAUCCAGAAGGACAUGAGGAUCACCCAUGUACAUGUAAACAGUCAUCACCGGAA	33.5 nM	51.7 nM	–	–
AUCCUGCGAGGAUAUACAUAAUUUUUUUCAUUUGGUUGCGAACAUGAGGAUCACCCAUGUAGAAGGUGCUUCAC	66.7 nM	62.5 nM	–	–
AUCGGCAACACCAUGGUGGAUCCUGAGGAUAUGAAAAGCUACAUGAGGAUCACCCAUGUCCCGCGUCAGAAGGCAGGUUUGAUC	–	–	138 nM	17 nM
AUCGGUCCGUAGAAGGGUGACAUGAGGAUCACCCAUGUGCCGUGGGCAUUUAUGCCUCCACGGCCACAGGAUAUACGGAGUUGA	–	–	54 nM	36.8 nM
AUCGUAACUUCGUGUCCACAUGAGGAUCACCCAUGUGCUACAAGAAGGGCCCGGGUCGGGUUAGGGCAGGAUAUUGUGUGCACA	9.15 nM	19.1 nM	–	–
AUCGUUCGAGAGAAGGGAACAUGAGGAUCACCCAUGUUACCUCACCUGGUGACGGAACUCCAAGUUCAGGAUAUCUCGAGCAAU	5.38 nM	8.25 nM	–	–
AUGAAGAGGCAAGGAUAUCGAGUGCUGGGCCUAUACAUGAGGAUCACCCAUGUCCUGGCAGGACGUGAGAAGGUGUAUCUAAUA	–	–	217 nM	343 nM
AUGACAGGCAAAGCGCAACGGCAAACAUGAGGAUCACCCAUGUAGGAUAUGCUACACAAAGUGUAGCAGAAGGACAUACGACGA	36.4 nM	75.2 nM	–	–
AUGACAUGCAGAGCGCAACGGCGUACAUGAGGAUCACCCAUGUAGGAUAUACUACACAAAGUGUAGUAGAAGGACAUGCGACGG	30.8 nM	50.8 nM	–	–
AUGAUUAUAUUAUACAUGAGGAUCACCCAUGUUAUAAGUCAUGAGGAUAUGGUAUUGUAGUUUUUCCAGAAGGCAUUUAACUUA	–	–	7.91 nM	5.47 nM
AUGCCCUGAGGAUAUCUCAUCUCGCACAUGAGGAUCACCCAUGUUCUUCUCUGGGUUUCGAGAGAAGGCAGGCCUA	701 nM	366 nM	–	–
AUGCCGUGCAGAGCGCGACGGCGAACAUGAGGAUCACCCAUGUAGGAUAUACUACACAAAGUGUAGUAGAAGGACGUGCGACAA	24.6 nM	38.6 nM	–	–
AUGCCGUGCAGAGCGCGACGGCGUACAUGAGGAUCACCCAUGUAGGAUAUACUACACAAAGUGUAGUAGAAGGACGUGCGACUG	30.6 nM	33.4 nM	–	–
AUGCGGUCAGGAUAUGCAUGGCGGGACUUGCGUCGUGGCGUGGAGAAGGGACAUGAGGAUCACCCAUGUGGAGU	79 nM	45.2 nM	–	–
AUGCUAUACGAAGGAUAUGGUUACAUGAGGAUCACCCAUGUUAUGAUUGGUUACUUGUUUAGUUUCCAGAAGGUCGUAUAGCUA	58.1 nM	232 nM	–	–
AUGCUCAGAGGAUAUACAUGAGGAUCACCCAUGUGUUACCGAGGAGUACGGUCGUCACGUAGAAGGCUGGGUAA	17.9 nM	58.8 nM	–	–
AUGCUGUCAGGAUAUCGUUAAUUUAGUUGUUUGUAUUAGUUCGAGAAGGGACAUGAGGAUCACCCAUGUUUGUA	30.8 nM	37.4 nM	–	–

Sequence	apparent Kd [1]	apparent Kd [2]	apparent Kd [3]	apparent Kd [4]
AUGGAUAUCACAGGAUAUGCCAGGGAUACCCUGGCAGAAGGGUGAUCCAUCCUAUGUAAAUACAUGAGGAUCACCCAUGUGUCC	–	–	51.7 nM	43.6 nM
AUGGUUCUCGUAGGAUAUGUAGGAUAUGCCUACAUGAGGAUCACCCAUGUUCGCAUGGCAGAAGGACAGAAGGACGAUCACCAA	–	–	365 nM	19.2 nM
AUGUUACAUGAGGAUCACCCAUGUGAGGAUAUGUGUACCGGUAAAAAAGUGUCUGGCCACAGAAGGCAUUUGGA	29.4 nM	33 nM	–	–
AUUAAUCAGCAGGAUAUAAGUAUCUGAUGGUGGUUAGAAGGGCUGACAUGAGGAUCACCCAUGUGCUCUUCGUG	11.4 nM	13.8 nM	–	–
AUUACAUGAGGAUCACCCAUGUACAGAACGUUUCAUUACAGUGAGGAUAUACGAAAUGUAGGAGCGUAGAAGGCACUGGGUACA	–	–	129 nM	40.1 nM
AUUAGUAUCUAGGAUAUCUAGUACAUAGUAUCUAGAGAAGGAGAUACAUGAGGAUCACCCAUGUUCUGUGAUCU	204 nM	44.4 nM	–	–
AUUAUAUAGAUAGGAUAUAGAAUAUUAUUUUAACAUGAGGAUCACCCAUGUAACCUUAUGUGUAGCUAGAAGGAUCAUUUAUUA	80.3 nM	113 nM	–	–
AUUAUAUAGUAAGGAUAUAGAUUAUUAUUUUAACAUGAGGAUCACCCAUGUAGCCUUAUGUAUAACUAGAAGGUACAUUUAUUA	47.8 nM	50.5 nM	–	–
AUUAUGACCGAGUUAUAACUCUAAACAUGAGGAUCACCCAUGUAGGAUAUCAGCACGAUAAGUGCUGAGAAGGACAUCUCGGUC	16.4 nM	18.1 nM	–	–
AUUAUGUAAGGAUAUCUUACAUGUGACUUCGGUCACUGUUCAGAGAAGGUACAUGAGGAUCACCCAUGUAGAAC	17.9 nM	18.4 nM	–	–
AUUAUGUCAGGAUAUCAGUAGUAAAAAAAAAAAAUUACUACUGAGAAGGGACAUGAGGAUCACCCAUGUCAAAA	23 nM	30.6 nM	–	–
AUUAUUGGCUAAGGAUAUGGAUACAUGAGGAUCACCCAUGUAUAAUUUGUGAUCAUAUAAAUGAUCCAGAAGGUAGCUGUUUAU	81.6 nM	220 nM	–	–
AUUAUUUAUAGUUAUUGGUAAUUGACAGAAGGUGAAAGUGUCACAUGAGGAUCACCCAUGUUCUUCAAGGAUAUGUUGGUAUAC	–	–	88.3 nM	14 nM
AUUCCUUGUGUUAGGAUAUGUCACUACCGUAUGCGACAGAAGGAACAUGAGGAUCACCCAUGUGAGUUAGCCGA	87.5 nM	24.1 nM	–	–
AUUGUUAAGUUAGGAUAUAGUAAAAUAAUUUAGUUAGAAGGAGCUCACAUGAGGAUCACCCAUGUAAGAGGAUCACCCAUGUAU	25.6 nM	20.1 nM	–	–
AUUUAAAAGUCAGGAUAUGGUAGAUUAUUCUUAUCAGAAGGGAUUAUUAUACUCAAGUACAUGAGGAUCACCCAUGUUAAAUCA	–	–	18.1 nM	10.2 nM
AUUUAACAUGAGGAUCACCCAUGUGAGGAUAUGUCCAUAUUCGGCAAAUCGGAUAUGGACAGAAGGCACACCGG	105 nM	194 nM	–	–
AUUUAGUGCGAGAAGGCGUGGUCACAUGAGGAUCACCCAUGUCAGUACACGAGGAUAUCGAUCCGCUAUGUAAAUAUAUGCGGC	–	–	78 nM	7.51 nM
AUUUAUGGCCAGAAGGACAUGAGGAUCACCCAUGUAGGAUAUGGACGAUUUUGCCCGGCGGUUCGUUUAGGAAGCACCGGUGGU	–	–	11.5 nM	7.11 nM
AUUUAUUAGUAAGGAUAUACUAGCGAUUAGCUUGUAGAAGGUACAGUCUUAUGUAUAACAUGUUAACAUGAGGAUCACCCAUGU	–	–	60.4 nM	27.9 nM
AUUUCAUUCCUUCGACCAUUACCGAGAAGGGUCCACAUGAGGAUCACCCAUGUGGUCCUGAGCGGACAGGAUAUCGGAGUCGGG	18.2 nM	17.7 nM	–	–
AUUUCGUCAGGAUAUCCUAGUAAUUGUUUCAUAUUUACGAUGGAGAAGGGACAUGAGGAUCACCCAUGUUGGUC	55.8 nM	169 nM	–	–
AUUUGACACGUAGGAUAUCGCUCAAAUUUAACACGAGAAGGACGAACAUGAGGAUCACCCAUGUAACAUGGUGUAGUUUAUUUG	62.7 nM	88.1 nM	–	–
AUUUUAAAGGGAGGAUAUACAUGAGGAUCACCCAUGUAAACGUGAGGAUCACCCAUGUAAACAAUGUAGAAGGCCUAAAUCUAU	86.1 nM	73.6 nM	–	–
AUUUUUAAGGUAGGAUAUAGUAUGAUGGUUUAAUUAGAAGGAUCUCACAUGAGGAUCACCCAUGUAAUAGGAUUACCCAUGUAU	53.7 nM	33.3 nM	–	–
CAAAACGUCGAGAAGGGCUCAGCGCAAGUGCCAGCAGGAUAUCGACAUGAGGAUCACCCAUGUCGUAUUUCAGGGUAGAUUUCA	8.66 nM	34.9 nM	–	–
CAAAAGCGAGGAUAUACAUGAGGAUCACCCAUGUGGCAGCCAUGUAGGAGUGACGUCGGUAGAAGGCGCACCCU	99.8 nM	141 nM	–	–
